Series [1] concerns the target Replicase polyprotein 1ab (Severe acute respiratory syndrome coronavirus 2) (UniProt P0DTD1). Kind of series: Inhibition of SARS-CoV-2 3CLpro using TVLQ-AMC probe as substrate at 10 uM preincubated with enzyme for 5 mins followed by substrate addition and measured after 3 hrs for every 15 mins for 1 hr by FRET assay. The settings on record: time 245.0 min. An outline of the steps: (§1)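 3CLpro (0.4 µM final) preincubated 5 min at room temperature with compound in Tris-HCl pH 7.3, 1 mM EDTA. TVLQ-AMC added to 40 µM final. Fluorescence (ex 364/em 440 nm) read every 15 min for 1 h and at 3 h, in triplicate. Values normalized to the mean 3 h no-inhibitor control set as 100.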

Series [2] concerns Vero C1008. Kind of series: Cytotoxicity against African green monkey Vero E6 cells assessed as effect on nuclei count. The settings on record: chlorocebus sabaeus. It is filed as cell-based.
Series [3] concerns SARS-CoV-2. The series can be described thus: Antiviral activity against SARS-CoV-2 infected in African green monkey Vero E6 cells assessed as inhibition of viral spread cells preincubated with compound for 1 hr followed by viral infection for 1 hr and later washed with PBS followed by re-incubated with compound for 48 hrs. In kind it is functional, organism-based, Severe acute respiratory syndrome coronavirus 2.

The subject of series [4] is SARS-CoV-2. The series can be described thus: Antiviral activity against SARS-CoV-2 infected in African green monkey Vero E6 cells assessed as inhibition of viral entry cells preincubated with compound for 1 hr followed by viral infection for 1 hr and later washed with PBS followed by re-incubated with compound for 24 hrs. It is filed as functional, organism-based, Severe acute respiratory syndrome coronavirus 2.

The target in series [5] is Replicase polyprotein 1ab (Severe acute respiratory syndrome coronavirus 2) (UniProt P0DTD1). The series can be described thus: Inhibition of SARS-CoV-2 3CLpro using TVLQ-AMC probe as substrate at 50 uM preincubated with enzyme for 5 mins followed by substrate addition and measured after 3 hrs for every 15 mins for 1 hr by FRET assay. Particulars: time 245.0 min. An outline of the steps:
as §1

The subject of series [6] is Vero C1008. The series can be described thus: Cytotoxicity against African green monkey Vero E6 cells assessed as reduction in cell survival at 50 uM. It is filed as cell-based. Particulars: chlorocebus sabaeus, vero c1008, 50 µM.
Where [7] appears, read: Severe acute respiratory syndrome coronavirus 2, Vero C1008.

As usually defined, the inhibition is how much of the control response was suppressed. What is called IC50 is the point on the concentration scale where inhibition reaches its midpoint.

Take `CC(C)(C)OC(=O)N[C@@H](Cc1ccccc1)[C@@H](O)CN1CCC(N2CCCCC2)CC1`: the inhibition in series [1] was 5%; in series [5], 12%. Further, the Activity result in the series on Vero C1008 [2] is given as “Non-Toxic”. Moreover, the values for the IC50 in the series on SARS-CoV-2 [3] (setting [7]) and with SARS-CoV-2 [4] (setting [7]) were 10.1 µM and 6.33 µM, respectively.
Turning to `CC(C)(C)OC(=O)NC(Cc1ccccc1)C(=O)N[C@@H](Cc1ccccc1)[C@@H](O)CN1CCN(Cc2ccc(C(F)(F)F)cc2)CC1` (some centres undefined), the inhibition in series [1] was 5%; in series [5], 12%. For the same compound, the Activity result with Vero C1008 [2] is “Non-Toxic”. Moreover, the IC50 in the series on SARS-CoV-2 [3] (setting [7]) came to 12.5 µM.
With `Cc1ccc2c(c1)C(=O)N([C@H](Cc1ccccc1)C(=O)N[C@@H](Cc1ccccc1)[C@@H](O)CN1CCN(C[C@H](O)[C@H](Cc3ccccc3)NC(=O)[C@@H](Cc3ccccc3)N3C(=O)c4ccc(C)cc4C3=O)CC1)C2=O`, the inhibition in series [1] worked out at 5%; in series [5], 12%. In the series with Vero C1008 [2], the Activity entry was “Non-Toxic”. Moreover, the results for the IC50 with SARS-CoV-2 [3] (setting [7]) and in the series on SARS-CoV-2 [4] (setting [7]) were 14.7 µM and 10.9 µM, respectively.
For IVERMECTIN [listing 1 of 2 here], the inhibition in series [1] is 85%; in series [5] it was 90%.
In the case of IVERMECTIN [listing 2 of 2 here], the IC50 in the series on SARS-CoV-2 [3] (vero e6) is 6.02 µM; in the series with SARS-CoV-2 [4] (vero e6), 2.7 µM. The Activity entry in the series on Vero C1008 [6] is reported as “Toxic”.

The values above are taken from ChEMBL document CHEMBL4825754, “Antiviral evaluation of hydroxyethylamine analogs: Inhibitors of SARS-CoV-2 main protease (3CLpro), a virtual screening and simulation approach” (Bioorg Med Chem, 2021).
